Reference: ChEMBL document CHEMBL4373712, “Bioactivatable Pseudotripeptidization of Cyclic Dipeptides To Increase the Affinity toward Oligopeptide Transporter 1 for Enhanced Oral Absorption: An Application to Cyclo(l-Hyp-l-Ser) (JBP485)” (J Med Chem, 2019)

What was measured:
[1] = target: T1, Solute carrier family 22 member 1 (Homo sapiens, UniProt O15245); test: Substrate activity at OCT1 in human Caco2 cells assessed as protein-mediated drug uptake at 0.5 mM measured after 10 mins in absence of OCT1 substrate metformin by UPLC-MS/MS analysis; assay type: ADME, cell-based; details: caco-2, 10 min, 500 µM
T1 sequence (O15245 whole entry): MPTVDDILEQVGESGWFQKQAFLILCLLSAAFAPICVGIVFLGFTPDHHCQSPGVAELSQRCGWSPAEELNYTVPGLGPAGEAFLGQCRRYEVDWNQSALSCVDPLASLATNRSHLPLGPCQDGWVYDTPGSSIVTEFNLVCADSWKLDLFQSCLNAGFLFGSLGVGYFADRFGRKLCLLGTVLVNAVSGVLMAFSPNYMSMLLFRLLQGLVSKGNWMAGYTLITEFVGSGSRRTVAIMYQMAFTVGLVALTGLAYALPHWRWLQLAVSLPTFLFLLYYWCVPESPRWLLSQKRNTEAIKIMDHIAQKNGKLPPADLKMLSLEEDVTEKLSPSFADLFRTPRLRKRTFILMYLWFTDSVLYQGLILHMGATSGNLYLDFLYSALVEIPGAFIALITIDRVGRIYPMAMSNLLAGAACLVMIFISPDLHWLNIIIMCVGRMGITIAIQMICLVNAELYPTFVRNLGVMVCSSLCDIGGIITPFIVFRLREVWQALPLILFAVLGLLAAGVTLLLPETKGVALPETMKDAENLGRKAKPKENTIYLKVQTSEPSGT
How it was run: (§1)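 Caco-2 cells in 24-well plates took up 0.5 mM compound for 10 min at 37 °C, with or without 50 mM captopril ([…]) or metformin (OCT1-3 substrate). Cells were washed in ice-cold PBS and homogenised in water; lysate protein was measured and drug assayed by UPLC-MS/MS. n=3.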

[2] = target: T2, Solute carrier organic anion transporter family member 2B1 (Homo sapiens, UniProt O94956); test: Substrate activity at OATPB in human Caco2 cells assessed as protein-mediated drug uptake at 0.5 mM measured after 10 mins in absence of OATPB substrate captopril by UPLC-MS/MS analysis; details: caco-2, 10 min, 500 µM
T2 sequence (O94956 whole entry): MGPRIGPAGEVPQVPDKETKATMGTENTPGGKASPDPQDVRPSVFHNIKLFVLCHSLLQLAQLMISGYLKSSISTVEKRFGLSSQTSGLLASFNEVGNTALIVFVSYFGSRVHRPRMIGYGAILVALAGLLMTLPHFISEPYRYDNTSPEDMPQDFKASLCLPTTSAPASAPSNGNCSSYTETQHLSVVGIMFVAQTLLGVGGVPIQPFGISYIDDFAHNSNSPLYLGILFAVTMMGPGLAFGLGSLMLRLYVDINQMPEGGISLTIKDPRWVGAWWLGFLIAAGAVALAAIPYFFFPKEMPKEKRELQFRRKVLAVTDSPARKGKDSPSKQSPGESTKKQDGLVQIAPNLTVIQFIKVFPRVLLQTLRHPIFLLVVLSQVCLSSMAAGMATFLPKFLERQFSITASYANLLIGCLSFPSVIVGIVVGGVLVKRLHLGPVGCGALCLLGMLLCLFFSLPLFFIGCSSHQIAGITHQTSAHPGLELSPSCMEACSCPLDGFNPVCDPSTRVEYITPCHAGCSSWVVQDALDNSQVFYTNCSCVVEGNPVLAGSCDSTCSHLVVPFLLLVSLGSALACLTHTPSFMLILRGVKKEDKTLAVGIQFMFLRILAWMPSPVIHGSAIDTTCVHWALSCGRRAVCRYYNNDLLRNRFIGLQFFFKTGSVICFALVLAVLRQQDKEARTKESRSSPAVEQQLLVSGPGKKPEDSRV

[3] = target: T3, Solute carrier family 22 member 3 (Homo sapiens, UniProt O75751); test: Substrate activity at OCT3 in human Caco2 cells assessed as protein-mediated drug uptake at 0.5 mM measured after 10 mins in absence of OCT1 substrate metformin by UPLC-MS/MS analysis; assay type: ADME, cell-based; details: caco-2, 10 min, 500 µM; how it was run: as §1
T3 sequence (O75751 whole entry): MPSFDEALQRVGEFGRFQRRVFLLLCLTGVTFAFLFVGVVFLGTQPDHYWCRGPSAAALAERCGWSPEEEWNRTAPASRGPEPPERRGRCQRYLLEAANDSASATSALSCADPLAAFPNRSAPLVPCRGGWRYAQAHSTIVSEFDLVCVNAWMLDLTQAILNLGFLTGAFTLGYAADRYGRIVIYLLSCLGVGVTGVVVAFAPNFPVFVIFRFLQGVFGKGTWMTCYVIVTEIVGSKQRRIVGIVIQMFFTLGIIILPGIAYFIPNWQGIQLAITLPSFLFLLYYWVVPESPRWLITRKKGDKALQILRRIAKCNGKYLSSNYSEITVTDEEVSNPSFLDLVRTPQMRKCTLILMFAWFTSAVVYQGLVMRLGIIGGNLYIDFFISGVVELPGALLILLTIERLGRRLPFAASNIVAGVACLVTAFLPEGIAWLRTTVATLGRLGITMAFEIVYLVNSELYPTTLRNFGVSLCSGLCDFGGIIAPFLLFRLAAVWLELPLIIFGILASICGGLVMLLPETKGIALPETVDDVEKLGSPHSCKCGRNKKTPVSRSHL

[4] = Half life in pH 6.8 simulated intestinal fluid at 5 mM by HPLC analysis; assay type: ADME
How it was run: (§2)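 Compound at 5 mM in 0.1 M HCl, pH 4.5 acetate buffer, pH 5.8/6.8/7.2 phosphate buffers, SGF (pH 1.2) and SIF (pH 6.8), prepared per Chinese Pharmacopoeia. Samples taken at 0-20 h and analyzed by HPLC-UV. k = 2.303×slope of log C versus time; t1/2 = 0.693/k.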

[5] = Half life in pH 7.2 phosphate buffer at 5 mM by HPLC analysis; assay type: physicochemical; how it was run: as §2

SMILES	Drug uptake [1]	Drug uptake [2]	Drug uptake [3]	half-life at 5000 µM [4] [h]	half-life at 5000 µM [5] [h]
CC(C)[C@H](N)C(=O)OC[C@@H]1NC(=O)[C@@H]2C[C@@H](O)CN2C1=O	Not Active	Not Active	Not Active	7.9	5.5
O=C1N[C@@H](CO)C(=O)N2C[C@H](O)C[C@@H]12	Not Active	Not Active	Not Active	> 20	> 20
